The record followed here is ChEMBL document CHEMBL1817602, “Synthesis of benzo[3,4]azepino[1,2-b]isoquinolin-9-ones from 3-arylisoquinolines via ring closing metathesis and evaluation of topoisomerase I inhibitory activity, cytotoxicity and docking study” (Bioorg Med Chem, 2011).

Experiment [1] is filed under the species Bos taurus. The experiment can be described thus: Inhibition of calf thymus topoisomerase 1-mediated relaxation of supercoiled pBR322 DNA at 20 to 100 uM after 30 mins using ethidium bromide staining by UV-light transillumination analysis. The method, boiled down:
(§1)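 Plasmid pBR322 (200 ng) with 0.3 U calf thymus topo I, compound at final 20 or 100 μM, 37 °C for 30 min in relaxation buffer (35 mM Tris–HCl pH 8.0, 72 mM KCl, MgCl2, DTT, spermidine, 0.01% BSA). Stopped with SDS loading mix, run on 1% agarose in TBE for 10 h, stained with ethidium bromide (0.5 μg/mL), and UV-visualized and quantitated. Scored semiquantitatively against camptothecin.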

A further experiment concerns HCT-15. Kind of experiment: Cytotoxicity against human HCT15 cells after 48 hrs by MTT assay. The class given is functional, cell-based. The settings on record: HCT-15, 48 h. The procedure, abridged:
(§2)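 Cells seeded at 10^5 cells/mL in 100 µL RPMI-1640 with 10% FBS; compounds added at various concentrations after 24 h and incubated 48 h. MTT (5 mg/mL stock in PBS, 50 µL per well) was added for a further incubation. Medium was discarded, formazan dissolved in DMSO, and absorbance read at 540 nm.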

The test system of another experiment is SK-MEL-2. The experiment can be described thus: Cytotoxicity against human SK-MEL-2 cells after 48 hrs by MTT assay. Format: functional, cell-based. The settings on record: SK-MEL-2, 48 h. The method, boiled down:
as §2
Background: Tetrazolium assays rely on reduction of a dye to a coloured formazan, in cell work by metabolically active cells.

The test system of a further experiment is A549. Kind of experiment: Cytotoxicity against human A549 cells after 48 hrs by MTT assay. The class given is functional, cell-based. The settings on record: A549, 48 h. The procedure, abridged: as §2
A further experiment relates to SK-OV-3. The experiment can be described thus: Cytotoxicity against human SKOV3 cells after 48 hrs by MTT assay. The class given is functional, cell-based. The settings on record: SK-OV-3, 48 h. The method, boiled down: as §2
For experiment [2], the species on record is Bos taurus. The experiment can be described thus: Inhibition of calf thymus topoisomerase 1-mediated relaxation of supercoiled pBR322 DNA at 20 to 100 uM after 30 mins using ethidium bromide staining by UV-light transillumination analysis relative to camptothecin. The procedure, abridged:
as §1

Activity calls are given as the source filed them. The rule behind the calls is not given here.

Take `C=CCn1c(-c2cc3c(cc2COCOC)OCO3)cc2ccc(OC)c(OC)c2c1=O`: in the experiment filed under Bos taurus [1], the inhibition result was “inactive”. The IC50 (usually the concentration that inhibits the measured activity by half) in the experiment with HCT-15 was 28.2 µM; in the experiment with SK-MEL-2, 27.4 µM; in the experiment with A549, 29.9 µM; in the experiment on SK-OV-3, more than 100 µM.

As to `CC[C@@]1(O)C(=O)OCc2c1cc1n(c2=O)Cc2cc3ccccc3nc2-1` [CAMPTOTHECIN], in the experiment filed under Bos taurus [1], the inhibition entry is “Active”. Besides, the IC50 in the experiment on HCT-15 was determined as 0.166 µM; in the experiment on SK-MEL-2, 7.86 µM; with A549 it was 0.091 µM; with SK-OV-3, 2.54 µM.

With `C=CCn1c(-c2cc(OC)c(OC)cc2COCOC)cc2ccccc2c1=O`, in the experiment listed under Bos taurus [1], the inhibition result was “Active”. The IC50 was found to be 78.7 µM with HCT-15, 75 µM in the experiment with SK-MEL-2, 88.1 µM in the experiment on A549 and 37.7 µM in the experiment on SK-OV-3.

On to `C=CCn1c(-c2cc3c(cc2C=O)OCO3)cc2ccccc2c1=O`, for which, in the experiment filed under Bos taurus [1], the inhibition result was “Active”. Further, the IC50 in the experiment with HCT-15 was 54.1 µM; in the experiment with SK-MEL-2, more than 100 µM; in the experiment with A549, 87.5 µM; in the experiment with SK-OV-3, 56.9 µM.

As to `C=CCn1c(-c2cc3c(cc2COCOC)OCO3)cc2ccccc2c1=O`, the inhibition result in the experiment filed under Bos taurus [1] is “Active”. Further, the IC50 with HCT-15 turned out to be 36.1 µM; in the experiment on SK-MEL-2 it was 15.4 µM; in the experiment with A549 it was 19.8 µM; with SK-OV-3 it was 29.5 µM.

Regarding `COc1cc2c(cc1OC)-c1cc3ccccc3c(=O)n1CC=C2`, in the experiment listed under Bos taurus [1], the inhibition result is “Active”. In addition, the IC50 with HCT-15 came to 21.3 µM; in the experiment with SK-MEL-2, 6.23 µM; with A549, 14.8 µM; in the experiment on SK-OV-3, 11 µM.

With `C=CCn1c(-c2cc3c(cc2C=C)OCO3)cc2ccc(OC)c(OC)c2c1=O`, the inhibition result in the experiment filed under Bos taurus [1] is “inactive”. Also, the IC50 in the experiment with HCT-15, in the experiment on SK-MEL-2, in the experiment with A549 and in the experiment with SK-OV-3 was more than 100 µM throughout.

`C=CCn1c(-c2cc3c(cc2C=C)OCO3)cc2ccccc2c1=O`: the inhibition result in the experiment filed under Bos taurus [1] is “Active”. For the same molecule, the IC50 came to 11.2 µM in the experiment on HCT-15, 9.36 µM with SK-MEL-2, 19.3 µM in the experiment on A549 and 13.6 µM with SK-OV-3.

As for `C=CCn1c(-c2ccc(OC)cc2COCOC)cc2ccccc2c1=O`, in the experiment filed under Bos taurus [1], the inhibition entry is “Active”. Besides, the IC50 was 27.8 µM in the experiment on HCT-15, 42.6 µM in the experiment on SK-MEL-2, more than 100 µM with A549 and more than 100 µM with SK-OV-3.

On to `C=CCn1c(-c2cc(OC)c(OC)cc2C=C)cc2ccccc2c1=O`, for which the inhibition result in the experiment filed under Bos taurus [1] was “Active”. Besides, the IC50 with HCT-15 amounted to 75.2 µM; in the experiment on SK-MEL-2 it was 47.7 µM; in the experiment with A549, 43.2 µM; in the experiment with SK-OV-3 it was 35.5 µM.

In the case of `C=CCn1c(-c2cc3c(cc2C=O)OCO3)cc2ccc(OC)c(OC)c2c1=O`, the inhibition result in the experiment listed under Bos taurus [1] was “Active”. Besides, the IC50 turned out to be 63.9 µM in the experiment with HCT-15, 71.2 µM in the experiment on SK-MEL-2, 85.1 µM with A549 and 61.7 µM in the experiment with SK-OV-3.

On to `C=CCn1c(-c2cc(OC)c(OC)cc2C=O)cc2ccccc2c1=O`, for which the inhibition result in the experiment filed under Bos taurus [1] was “Active”. Besides, the IC50 in the experiment with HCT-15 came out at 77.5 µM; with SK-MEL-2 it was 67.6 µM; in the experiment with A549, 76.3 µM; with SK-OV-3 it was 85.5 µM.

As for `COc1ccc2cc3n(c(=O)c2c1OC)CC=Cc1cc2c(cc1-3)OCO2`, the inhibition entry in the experiment filed under Bos taurus [1] was “Active”. Besides, the IC50 in the experiment on HCT-15 was 6.34 µM; in the experiment with SK-MEL-2, 2.54 µM; with A549 it was 7.45 µM; in the experiment on SK-OV-3, 2.8 µM.

Consider `COCOCc1cc(OC)c(OC)cc1-c1cc2ccccc2c(=O)[nH]1`, for which the inhibition result in the experiment filed under Bos taurus [1] was “Active”. Moreover, the IC50 was found to be 73.7 µM with HCT-15, 55.2 µM in the experiment on SK-MEL-2, 85.1 µM with A549 and 87.7 µM in the experiment with SK-OV-3.

`O=c1c2ccccc2cc2n1CC=Cc1cc3c(cc1-2)OCO3`: the inhibition result in the experiment filed under Bos taurus [1] was “Active”. Besides, the IC50 came out at 20.1 µM in the experiment on HCT-15, 28.6 µM in the experiment on SK-MEL-2, 17.1 µM in the experiment on A549 and 29.1 µM in the experiment on SK-OV-3.

`C=CCn1c(-c2ccc(OC)cc2C=O)cc2ccccc2c1=O`: the inhibition entry in the experiment filed under Bos taurus [1] was “Active”. Further, the IC50 was 56.5 µM with HCT-15, 88.9 µM in the experiment on SK-MEL-2, 88.1 µM in the experiment on A549 and 65.5 µM in the experiment with SK-OV-3.

For the molecule `COCOCc1cc2c(cc1-c1cc3ccccc3c(=O)[nH]1)OCO2`, the IC50 with HCT-15 stood at 13.1 µM; in the experiment with SK-MEL-2, 64.5 µM; in the experiment on A549, 7.93 µM; in the experiment with SK-OV-3, 22.9 µM. In the experiment filed under Bos taurus [2], the inhibition result was “Active”.

Turning to `COc1ccc2c(c1)C=CCn1c-2cc2ccccc2c1=O`, the inhibition entry in the experiment filed under Bos taurus [1] was “Active”. Further, the IC50 is 12.6 µM with HCT-15, 7.74 µM in the experiment with SK-MEL-2, 6.48 µM in the experiment with A549 and 24.3 µM in the experiment with SK-OV-3.

For `C=CCn1c(-c2ccc(OC)cc2C=C)cc2ccccc2c1=O`, in the experiment listed under Bos taurus [1], the inhibition result is “Active”. The IC50 in the experiment with HCT-15 is 22.8 µM; in the experiment with SK-MEL-2, 11.6 µM; with A549 it was 17.2 µM; with SK-OV-3, 43.8 µM.

With `COCOCc1cc(OC)ccc1-c1cc2ccccc2c(=O)[nH]1`, the inhibition result in the experiment filed under Bos taurus [1] is “Active”. Moreover, the IC50 in the experiment with HCT-15 came out at 27.5 µM; in the experiment on SK-MEL-2, 97.6 µM; with A549, 45.3 µM; in the experiment on SK-OV-3, 75.5 µM.
